Experimental data taken from PMC9749463 (European Journal of Pharmacology, 2021).
Like-named read-outs stand apart in the source and are kept apart here. Each block holds one compound with its values, some of them ahead of it.

How the values were obtained:
[1] = test system: human recombinant KV4.3; conditions: 30 μM, manual patch-clamp; ref Crumb et al., 2016; cited from earlier work
[2] = test system: human recombinant CaV1.2; conditions: 30 μM, manual patch-clamp; ref Crumb et al., 2016; cited from earlier work
[3] = biological target: T1, Kir2.1 (Homo sapiens, UniProt P63252); conditions: read-out: IC50 Kir2.1; manual patch-clamp; ref Crumb et al., 2016; cited from earlier work
T1 sequence (P63252 1-427): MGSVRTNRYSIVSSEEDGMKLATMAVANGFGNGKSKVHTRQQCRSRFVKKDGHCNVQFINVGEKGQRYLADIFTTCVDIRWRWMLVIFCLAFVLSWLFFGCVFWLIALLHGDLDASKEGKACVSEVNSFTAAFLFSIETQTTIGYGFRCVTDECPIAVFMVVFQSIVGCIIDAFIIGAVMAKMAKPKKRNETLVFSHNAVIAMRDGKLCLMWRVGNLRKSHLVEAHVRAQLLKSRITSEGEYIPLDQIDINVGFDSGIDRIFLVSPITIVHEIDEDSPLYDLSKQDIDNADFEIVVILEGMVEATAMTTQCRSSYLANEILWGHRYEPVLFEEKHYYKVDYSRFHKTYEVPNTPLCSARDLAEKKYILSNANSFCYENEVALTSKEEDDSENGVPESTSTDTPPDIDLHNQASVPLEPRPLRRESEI

[4] = test system: Kir2.1; conditions: read-out: IC50 Kir2.1 outward component; ref Rodriguez-Menchaca et al., 2008; cited from earlier work
[5] = test system: human recombinant NaV1.5; conditions: 30 μM, manual patch-clamp; ref Crumb et al., 2016; cited from earlier work
[6] = test system: human recombinant KV7.1; conditions: 30 μM, manual patch-clamp; ref Crumb et al., 2016; cited from earlier work
[7] = biological target: CaV1.2/β2/α2δ1 (Homo sapiens, UniProt Q13936); assay: automated patch-clamp; assay type: cell-based; conditions: CdCl2 0.2 mM, end of recording
[8] = test system: human adult cardiomyocytes; conditions: potassium in buffer decreased from 4 mM to 2.5 mM; ref Jordaan et al., 2021; cited from earlier work
[9] = test system: Kir2.1; conditions: read-out: IC50 Kir2.1; QPatch II platform; ref Okada et al., 2021; cited from earlier work
[10] = HCQ monotherapy, meta-analysis of 28 clinical studies; ref Oscanoa et al., 2020; cited from earlier work
[11] = ref Carlsson et al., 2020; cited from earlier work
[12] = test system: hERG; conditions: read-out: IC50 hERG; QPatch II platform; ref Okada et al., 2021; cited from earlier work
[13] = test system: Plasmodium falciparum; conditions: isolates grown in human erythrocytes; ref Warhurst et al., 2003; cited from earlier work
[14] = biological target: NaV1.5 (Homo sapiens, UniProt Q14524); assay: automated patch-clamp; assay type: cell-based; conditions: for decrease of NaV1.5 current: up to the highest tested concentration of 90 μM, attributable to current rundown
[15] = test system: rabbit Purkinje fibers; assay: current clamp action potential recording on excised rabbit Purkinje fibers; conditions: for effect on membrane and AP parameters: 0.3 μM, any beating rate
Method in brief: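 Purkinje fibers came from male New Zealand rabbits (1.7–2.1 kg). They were superfused at 10 mL/min and 36 ± 1 °C with bicarbonate buffer at pH 7.4. APs were recorded with 3 M KCl microelectrodes under pacing at 3, 1 and 0.25 Hz. Test compound (0.3, 3, 10, 30 μM) was applied for 30 min each, ascending, followed by 30 min washout; n = 6. Analysis used ANOVA with Dunnett versus baseline.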

[16] = test system: human immune-deficiency virus serotype 1; conditions: human T-cell lines and macrophage hybridoma; ref Chiang et al., 1996; cited from earlier work
[17] = biological target: T1, Kir2.1; assay: automated patch-clamp; assay type: cell-based; conditions: levorotatory enantiomer the most potent
[18] = biological target: hERG (Homo sapiens, UniProt Q12809); assay: automated patch-clamp; assay type: cell-based; conditions: ratio of IC50 values
[19] = in vitro; ref McLachlan et al., 1993; cited from earlier work
[20] = ref Wainer et al., 1994; cited from earlier work
[21] = biological target: KV7.1/minK (Homo sapiens, UniProt P51787); assay: automated patch-clamp; assay type: cell-based
[22] = biological target: T2, KV4.3/KChIP2.2 (Homo sapiens, UniProt Q9UK17); assay: automated patch-clamp; assay type: cell-based
T2 sequence (Q9UK17 1-655): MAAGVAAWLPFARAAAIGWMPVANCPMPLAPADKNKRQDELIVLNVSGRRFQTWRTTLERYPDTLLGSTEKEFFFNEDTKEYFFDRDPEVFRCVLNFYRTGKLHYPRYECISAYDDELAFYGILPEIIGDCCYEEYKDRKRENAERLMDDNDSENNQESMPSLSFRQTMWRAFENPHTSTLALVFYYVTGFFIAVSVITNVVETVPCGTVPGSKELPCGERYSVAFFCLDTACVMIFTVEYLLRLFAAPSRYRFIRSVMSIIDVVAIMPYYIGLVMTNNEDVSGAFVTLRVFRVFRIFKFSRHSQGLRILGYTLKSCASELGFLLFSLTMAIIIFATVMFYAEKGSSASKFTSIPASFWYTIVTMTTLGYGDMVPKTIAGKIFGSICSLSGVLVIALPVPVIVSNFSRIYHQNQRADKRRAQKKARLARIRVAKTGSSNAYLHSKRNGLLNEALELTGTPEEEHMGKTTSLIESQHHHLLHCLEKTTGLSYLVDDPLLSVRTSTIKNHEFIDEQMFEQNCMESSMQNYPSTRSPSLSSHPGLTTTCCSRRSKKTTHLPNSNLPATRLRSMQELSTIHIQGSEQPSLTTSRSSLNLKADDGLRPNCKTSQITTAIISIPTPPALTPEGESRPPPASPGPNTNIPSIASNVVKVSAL
T2 sequence (Q9NS61 1-252 isoform Q9NS61-2 partner): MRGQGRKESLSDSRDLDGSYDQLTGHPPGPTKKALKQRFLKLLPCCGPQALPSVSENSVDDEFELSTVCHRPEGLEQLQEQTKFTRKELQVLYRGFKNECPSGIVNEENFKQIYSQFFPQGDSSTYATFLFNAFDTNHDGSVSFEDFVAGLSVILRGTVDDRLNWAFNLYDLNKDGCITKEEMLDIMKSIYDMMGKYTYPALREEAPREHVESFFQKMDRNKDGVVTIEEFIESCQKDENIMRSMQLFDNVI
Method in brief: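 CHO cells constitutively expressing human KV4.3/KChIP2.2 were whole-cell recorded at room temperature. Cells were held at −80 mV and stepped to +20 mV with 500 ms pulses. Test compound was applied at six cumulative ascending concentrations up to 90 μM in 0.3% or 1% DMSO with 1% Pluronic F-68. Leak was removed with 30 μM SKF-96365. Integral charge was normalized to pre-drug, and IC50 was fitted sigmoidally (0–100% constrained) with 95% CI.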

Sequence of NaV1.5 (Q14524 whole entry): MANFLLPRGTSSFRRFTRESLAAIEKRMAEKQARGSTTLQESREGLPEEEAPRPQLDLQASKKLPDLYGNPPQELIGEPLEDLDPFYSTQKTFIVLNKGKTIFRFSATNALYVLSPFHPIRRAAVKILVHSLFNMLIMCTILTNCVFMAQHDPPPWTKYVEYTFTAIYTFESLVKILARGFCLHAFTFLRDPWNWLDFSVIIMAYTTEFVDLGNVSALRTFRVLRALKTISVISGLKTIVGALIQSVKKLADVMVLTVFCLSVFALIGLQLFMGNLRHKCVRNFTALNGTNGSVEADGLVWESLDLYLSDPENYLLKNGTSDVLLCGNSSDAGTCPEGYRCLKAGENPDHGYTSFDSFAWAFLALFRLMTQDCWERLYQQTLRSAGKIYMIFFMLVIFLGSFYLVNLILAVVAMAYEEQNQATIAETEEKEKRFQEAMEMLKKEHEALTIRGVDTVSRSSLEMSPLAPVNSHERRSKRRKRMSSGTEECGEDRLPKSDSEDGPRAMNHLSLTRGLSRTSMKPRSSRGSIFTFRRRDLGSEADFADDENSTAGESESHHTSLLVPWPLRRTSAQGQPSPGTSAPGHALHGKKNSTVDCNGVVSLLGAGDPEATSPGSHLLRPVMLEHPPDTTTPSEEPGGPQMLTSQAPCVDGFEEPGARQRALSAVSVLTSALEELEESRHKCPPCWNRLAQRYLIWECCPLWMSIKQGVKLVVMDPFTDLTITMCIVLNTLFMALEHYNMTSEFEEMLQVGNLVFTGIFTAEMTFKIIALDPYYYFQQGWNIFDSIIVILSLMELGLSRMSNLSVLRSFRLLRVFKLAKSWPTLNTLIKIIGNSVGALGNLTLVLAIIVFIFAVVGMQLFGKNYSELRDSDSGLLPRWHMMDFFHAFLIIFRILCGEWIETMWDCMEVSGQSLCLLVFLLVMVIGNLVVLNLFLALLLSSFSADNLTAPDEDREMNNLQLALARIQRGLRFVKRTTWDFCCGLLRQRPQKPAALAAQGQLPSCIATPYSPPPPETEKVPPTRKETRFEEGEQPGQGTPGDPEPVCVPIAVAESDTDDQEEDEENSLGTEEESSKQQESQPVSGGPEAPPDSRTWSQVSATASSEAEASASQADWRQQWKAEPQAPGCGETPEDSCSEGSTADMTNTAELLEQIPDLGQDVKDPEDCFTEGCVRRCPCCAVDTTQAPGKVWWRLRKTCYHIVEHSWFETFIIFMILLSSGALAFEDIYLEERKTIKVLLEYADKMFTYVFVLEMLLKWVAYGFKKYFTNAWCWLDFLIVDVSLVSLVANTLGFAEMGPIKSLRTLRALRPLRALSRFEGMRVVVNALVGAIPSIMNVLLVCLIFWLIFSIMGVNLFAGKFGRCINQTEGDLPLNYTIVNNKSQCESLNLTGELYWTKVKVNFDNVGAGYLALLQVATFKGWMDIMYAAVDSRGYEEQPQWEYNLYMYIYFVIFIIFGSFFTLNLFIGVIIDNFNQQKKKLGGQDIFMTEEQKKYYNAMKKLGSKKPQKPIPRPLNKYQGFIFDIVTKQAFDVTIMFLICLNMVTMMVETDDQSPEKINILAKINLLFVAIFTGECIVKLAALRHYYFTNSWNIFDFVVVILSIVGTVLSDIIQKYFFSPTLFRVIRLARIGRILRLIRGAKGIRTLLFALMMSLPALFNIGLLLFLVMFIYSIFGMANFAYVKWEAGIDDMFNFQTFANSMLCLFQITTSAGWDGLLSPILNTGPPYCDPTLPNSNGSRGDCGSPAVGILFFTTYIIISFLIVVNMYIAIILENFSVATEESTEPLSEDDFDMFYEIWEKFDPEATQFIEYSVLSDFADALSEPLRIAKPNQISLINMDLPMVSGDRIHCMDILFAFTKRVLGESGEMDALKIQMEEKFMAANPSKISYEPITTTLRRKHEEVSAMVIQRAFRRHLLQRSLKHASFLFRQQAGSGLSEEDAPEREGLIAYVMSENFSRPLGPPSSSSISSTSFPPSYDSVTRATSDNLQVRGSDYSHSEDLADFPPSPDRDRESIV
Sequence of KV7.1/minK (P51787 whole entry): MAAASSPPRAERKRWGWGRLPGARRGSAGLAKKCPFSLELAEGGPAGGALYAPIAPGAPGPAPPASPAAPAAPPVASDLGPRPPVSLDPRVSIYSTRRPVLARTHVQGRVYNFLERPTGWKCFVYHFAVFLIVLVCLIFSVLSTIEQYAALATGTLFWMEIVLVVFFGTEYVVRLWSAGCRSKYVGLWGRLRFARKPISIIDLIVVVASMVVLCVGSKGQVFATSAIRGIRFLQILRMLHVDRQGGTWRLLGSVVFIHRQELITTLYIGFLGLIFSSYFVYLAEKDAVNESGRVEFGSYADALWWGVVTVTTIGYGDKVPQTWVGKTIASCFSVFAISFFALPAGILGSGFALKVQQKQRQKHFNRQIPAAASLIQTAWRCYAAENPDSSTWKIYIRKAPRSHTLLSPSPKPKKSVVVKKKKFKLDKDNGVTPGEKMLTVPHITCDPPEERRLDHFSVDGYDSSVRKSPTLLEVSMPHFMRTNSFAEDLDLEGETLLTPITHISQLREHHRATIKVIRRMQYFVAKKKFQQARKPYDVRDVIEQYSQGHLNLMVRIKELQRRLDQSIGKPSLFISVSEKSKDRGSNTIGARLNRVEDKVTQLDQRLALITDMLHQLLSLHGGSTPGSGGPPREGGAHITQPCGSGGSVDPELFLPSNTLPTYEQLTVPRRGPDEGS
Sequence of hERG (Homo sapiens, UniProt Q12809) (Q12809 whole entry): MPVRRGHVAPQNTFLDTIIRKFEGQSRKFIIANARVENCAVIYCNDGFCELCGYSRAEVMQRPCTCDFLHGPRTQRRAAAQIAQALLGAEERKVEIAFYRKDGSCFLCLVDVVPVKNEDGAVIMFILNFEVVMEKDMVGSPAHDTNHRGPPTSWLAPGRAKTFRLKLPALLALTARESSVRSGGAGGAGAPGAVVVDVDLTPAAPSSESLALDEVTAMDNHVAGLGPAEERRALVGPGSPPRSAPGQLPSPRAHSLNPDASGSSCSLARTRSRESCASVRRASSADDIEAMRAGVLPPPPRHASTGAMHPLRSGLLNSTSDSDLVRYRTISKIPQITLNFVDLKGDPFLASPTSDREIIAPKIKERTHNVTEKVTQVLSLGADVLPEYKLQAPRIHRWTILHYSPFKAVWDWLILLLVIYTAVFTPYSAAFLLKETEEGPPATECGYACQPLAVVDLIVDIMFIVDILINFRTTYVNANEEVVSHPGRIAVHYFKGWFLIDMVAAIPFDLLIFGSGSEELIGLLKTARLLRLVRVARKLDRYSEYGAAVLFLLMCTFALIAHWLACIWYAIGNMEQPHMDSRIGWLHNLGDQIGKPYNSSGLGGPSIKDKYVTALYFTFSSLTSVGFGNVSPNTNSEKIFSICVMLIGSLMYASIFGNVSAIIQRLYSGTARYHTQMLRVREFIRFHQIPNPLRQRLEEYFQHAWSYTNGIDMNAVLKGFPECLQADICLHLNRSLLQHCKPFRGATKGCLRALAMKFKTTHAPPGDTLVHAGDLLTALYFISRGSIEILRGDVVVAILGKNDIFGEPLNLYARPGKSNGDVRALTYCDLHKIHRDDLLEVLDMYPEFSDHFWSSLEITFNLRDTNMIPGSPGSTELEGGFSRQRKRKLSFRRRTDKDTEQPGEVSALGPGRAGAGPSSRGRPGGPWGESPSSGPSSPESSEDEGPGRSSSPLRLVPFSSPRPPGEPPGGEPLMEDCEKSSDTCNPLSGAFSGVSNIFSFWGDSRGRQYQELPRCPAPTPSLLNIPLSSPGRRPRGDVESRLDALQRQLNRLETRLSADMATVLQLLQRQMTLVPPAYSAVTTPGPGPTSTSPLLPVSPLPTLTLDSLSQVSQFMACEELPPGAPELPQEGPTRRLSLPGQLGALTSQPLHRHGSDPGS

SMILES: CCN(CC)CCCC(C)Nc1ccnc2cc(Cl)ccc12 (stereo not drawn) [CQ, chloroquine]
inhibition of KV4.3 [1]: less than 20%
inhibition of CaV1.2 [2]: less than 20%
IC50 [3]: 11 µM
IC50 [4]: 9 µM
inhibition of NaV1.5 [5]: less than 20%
inhibition of KV7.1 [6]: less than 20%

SMILES: [Cl][Cd][Cl] [CdCl2]
effect on CaV1.2 currents [7]: inhibited all the currents

SMILES: CCN(CCO)CCCC(C)Nc1ccnc2cc(Cl)ccc12 (stereo not drawn) [HCQ, Hydroxychloroquine]
proarrhythmic risk at reduced potassium [8]: proarrhythmic risk rose significantly
IC50 [9]: 30 µM
occurrence of QT-prolongations [10]: below 2%
plasma concentrations relative to blood [11]: two-fold lower
IC50 [12]: 17 µM

SMILES: CC(C)COCC(CN(Cc1ccccc1)c1ccccc1)N1CCCC1 (stereo not drawn) [bepridil]
IC50 [14]: 2.5 µM
IC50 [21]: 7.2 µM
IC50 [22]: 11 µM

Further lines, with some results ahead:

autogenic activity ([15]; 10 μM and 30 μM): inducing autogenic activity
block-potency ratio of the enantiomers against Kir2.1 [17]: two-fold
SMILES: CCN(CCO)CCCC(C)Nc1ccnc2cc(Cl)ccc12 (stereo not drawn) [R(-)HCQ]
inhibition of Plasmodium falciparum proliferation, comparison of enantiomers [13]: identical IC50 values
decrease of NaV1.5 current [14]: below 10%
effect on membrane and AP parameters [15]: neither R(-)HCQ nor S(+)HCQ had a significant effect
decrease of median resting membrane potential ([15]; 30 μM, 60 bpm (1 Hz)): 20%
increase of AP duration at near complete repolarization (APD90) ([15]; 30 μM, 180 bpm, n = 2 readings): 25%
early after depolarizations (EADs) ([15]; any concentration and pacing rate): no torsadogenic early after depolarizations (EADs) events were observed
inhibition of HIV-1 replication, comparison of enantiomers [16]: equipotent
greater potency of R(-)HCQ over S(+)HCQ on hERG [18]: 3.7 fold
free fraction (plasma protein binding) [19]: 63%
accumulation in ocular tissue [20]: preferential accumulation

abnormal AP exhibiting EADs ([15]; 10 μM, 15 bpm): one of the six fibers
abnormal AP exhibiting EADs ([15]; 30 μM, 15 bpm, fibers that could follow pacing): one of the four fibers
autogenic activity escaping electrical pacing ([15]; 30 μM, all rates): two out of six fibers
SMILES: CCN(CCO)CCC[C@H](C)Nc1ccnc2cc(Cl)ccc12 [S(+)HCQ]
inhibition of Plasmodium falciparum proliferation, comparison of enantiomers [13]: identical IC50 values
decrease of NaV1.5 current [14]: below 10%
effect on membrane and AP parameters [15]: neither R(-)HCQ nor S(+)HCQ had a significant effect
increase of median APD90 ([15]; 10 μM, 15 bpm): 56%
median APD90 duration in presence of drug ([15]; 10 μM, 15 bpm): 827 ms
increase of median APD90 ([15]; 10 μM, 60 bpm): 34%
median APD90 duration in presence of drug ([15]; 10 μM, 60 bpm): 481 ms
increase of median APD90 ([15]; 10 μM, 180 bpm): 12%
median APD90 duration in presence of drug ([15]; 10 μM, 180 bpm): 246 ms
decrease of median resting membrane potential ([15]; 30 μM, 180 bpm (3 Hz)): 11%
inhibition of HIV-1 replication, comparison of enantiomers [16]: equipotent
free fraction (plasma protein binding) [19]: 36%
